Assay results from ChEMBL document CHEMBL2321792, “Synthesis and antimalarial activity of 3,3-spiroanellated 5,6-disubstituted 1,2,4-trioxanes” (ACS Med Chem Lett, 2013).
pIC50: −log10 of the molar value. In brackets after ≈: the same amount, converted by molar mass. Activity calls are given as the source filed them. The calls are words filed in the database; no cut-off is given here.

Key:
[1] = tested on: Plasmodium yoelii nigeriensis; test: Antimalarial activity against chloroquine, mefloquine and halofantrine-resistant Plasmodium yoelii nigeriensis infected in Swiss mouse assessed as protection against parasite-induced mortality at 96 mg/kg, im administered for 4 days measured on day 28; assay type: functional, organism-based; set-up: dose 96 mg/kg
Method in brief: (§1)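 Peters 4-day test in Swiss mice infected with multidrug-resistant P. yoelii nigeriensis. Groups of 5 mice were dosed once daily for 4 days at the stated mg/kg, oral or i.m. Mice were followed to day 28. Protection is the percentage of treated mice surviving to day 28, read from the alive/total count per group.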

[2] = tested on: Plasmodium yoelii nigeriensis; test: Antimalarial activity against chloroquine, mefloquine and halofantrine-resistant Plasmodium yoelii nigeriensis infected in Swiss mouse assessed as protection against parasite-induced mortality at 24 mg/kg, po administered for 4 days measured on day 28; assay type: functional; method in brief: as §1
[3] = tested on: Plasmodium yoelii nigeriensis; test: Antimalarial activity against chloroquine, mefloquine and halofantrine-resistant Plasmodium yoelii nigeriensis infected in Swiss mouse assessed as protection against parasite-induced mortality at 48 mg/kg, po administered for 4 days measured on day 28; assay type: functional; method in brief: as §1
[4] = tested on: Plasmodium yoelii nigeriensis; test: Antimalarial activity against chloroquine, mefloquine and halofantrine-resistant Plasmodium yoelii nigeriensis infected in Swiss mouse assessed as suppression of parasitemia at 24 mg/kg, po administered for 4 days measured on day 4; assay type: functional; details: 96 h
Method in brief: (§2)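 Swiss mice infected with multidrug-resistant P. yoelii nigeriensis were treated by the Peters procedure: 5 per group, dosed daily for 4 days, oral or i.m. Parasitaemia was read on day 4 against an untreated control group. Suppression = [(c − t)/c] × 100, where c is control and t is treated parasitaemia. 100% means parasites were below the detection limit.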

[5] = tested on: Plasmodium yoelii nigeriensis; test: Antimalarial activity against chloroquine, mefloquine and halofantrine-resistant Plasmodium yoelii nigeriensis infected in Swiss mouse assessed as suppression of parasitemia at 48 mg/kg, po administered for 4 days measured on day 4; assay type: functional; details: 96 h; method in brief: as §2
[6] = tested on: Plasmodium yoelii nigeriensis; test: Antimalarial activity against chloroquine, mefloquine and halofantrine-resistant Plasmodium yoelii nigeriensis infected in Swiss mouse assessed as suppression of parasitemia at 96 mg/kg, im administered for 4 days measured on day 4; assay type: functional; details: 96 h, route intramuscular; method in brief: as §2
[7] = tested on: Plasmodium yoelii nigeriensis; test: Antimalarial activity against chloroquine, mefloquine and halofantrine-resistant Plasmodium yoelii nigeriensis infected in Swiss mouse assessed as protection against parasite-induced mortality at 96 mg/kg, po administered for 4 days measured on day 28; assay type: functional, organism-based; set-up: dose 96 mg/kg, route po po po po po po po po po po po; method in brief: as §1
[8] = tested on: Plasmodium yoelii nigeriensis; test: Antimalarial activity against chloroquine, mefloquine and halofantrine-resistant Plasmodium yoelii nigeriensis infected in Swiss mouse assessed as suppression of parasitemia at 96 mg/kg, po administered for 4 days measured on day 4; assay type: functional; details: 96 h; method in brief: as §2
Cytochrome P450 2C11 = target: T1, Cytochrome P450 2C11 (Rattus norvegicus, UniProt P08683); test: Inhibition of CYP2C11 in rat liver microsome using diclofenac as substrate by HPLC-PDA analysis; assay type: ADME, microsomes
T1 sequence (P08683 whole entry): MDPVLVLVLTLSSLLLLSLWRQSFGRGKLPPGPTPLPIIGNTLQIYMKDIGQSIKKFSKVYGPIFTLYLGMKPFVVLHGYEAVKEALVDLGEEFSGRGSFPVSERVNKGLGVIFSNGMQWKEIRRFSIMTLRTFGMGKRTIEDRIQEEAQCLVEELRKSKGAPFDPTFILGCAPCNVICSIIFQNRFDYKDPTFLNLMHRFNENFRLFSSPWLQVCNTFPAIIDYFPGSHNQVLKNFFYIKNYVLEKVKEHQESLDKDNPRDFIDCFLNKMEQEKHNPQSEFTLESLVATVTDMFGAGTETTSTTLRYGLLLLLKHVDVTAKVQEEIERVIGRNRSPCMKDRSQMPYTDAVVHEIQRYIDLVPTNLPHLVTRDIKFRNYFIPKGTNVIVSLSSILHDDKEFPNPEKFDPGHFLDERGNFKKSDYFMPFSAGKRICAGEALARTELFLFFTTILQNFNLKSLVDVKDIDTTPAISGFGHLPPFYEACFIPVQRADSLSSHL

[9] = Half life in rat liver microsomes at […] by HPLC-PDA analysis; assay type: ADME, Microsome
[10] = Intrinsic clearance in rat liver microsomes at […] by HPLC-PDA analysis; assay type: ADME, Microsome; details: read-out: CLH
Cytochrome P450 1A2 = target: T2, Cytochrome P450 1A2 (Rattus norvegicus, UniProt P04799); test: Inhibition of CYP1A2 in rat liver microsome using phenacetin as substrate by HPLC-PDA analysis; assay type: ADME, microsomes
T2 sequence (P04799 whole entry): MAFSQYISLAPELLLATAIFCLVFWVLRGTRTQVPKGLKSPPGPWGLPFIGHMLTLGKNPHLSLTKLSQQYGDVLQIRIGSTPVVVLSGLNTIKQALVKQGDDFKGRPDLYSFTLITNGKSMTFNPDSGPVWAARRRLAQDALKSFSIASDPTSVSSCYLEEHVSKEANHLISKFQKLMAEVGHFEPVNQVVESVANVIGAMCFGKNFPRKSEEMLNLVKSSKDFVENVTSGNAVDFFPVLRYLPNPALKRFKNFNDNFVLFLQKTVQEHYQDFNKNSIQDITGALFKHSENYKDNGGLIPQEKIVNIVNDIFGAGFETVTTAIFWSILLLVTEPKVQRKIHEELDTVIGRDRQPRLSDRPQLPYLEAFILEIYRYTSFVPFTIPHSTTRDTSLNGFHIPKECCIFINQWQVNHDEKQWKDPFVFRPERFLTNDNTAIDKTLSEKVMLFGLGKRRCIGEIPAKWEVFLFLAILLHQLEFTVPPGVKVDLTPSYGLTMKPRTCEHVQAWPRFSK

[11] = Inhibition of CYP3A in rat liver microsome using testosterone as substrate by HPLC-PDA analysis; assay type: ADME, microsomes
Cytochrome P450 2D4 = target: T3, Cytochrome P450 2D4 (Rattus norvegicus, UniProt Q64680); test: Inhibition of CYP2D4 in rat liver microsome using dextromethorphan as substrate by HPLC-PDA analysis; assay type: ADME, microsomes
T3 sequence (Q64680 whole entry): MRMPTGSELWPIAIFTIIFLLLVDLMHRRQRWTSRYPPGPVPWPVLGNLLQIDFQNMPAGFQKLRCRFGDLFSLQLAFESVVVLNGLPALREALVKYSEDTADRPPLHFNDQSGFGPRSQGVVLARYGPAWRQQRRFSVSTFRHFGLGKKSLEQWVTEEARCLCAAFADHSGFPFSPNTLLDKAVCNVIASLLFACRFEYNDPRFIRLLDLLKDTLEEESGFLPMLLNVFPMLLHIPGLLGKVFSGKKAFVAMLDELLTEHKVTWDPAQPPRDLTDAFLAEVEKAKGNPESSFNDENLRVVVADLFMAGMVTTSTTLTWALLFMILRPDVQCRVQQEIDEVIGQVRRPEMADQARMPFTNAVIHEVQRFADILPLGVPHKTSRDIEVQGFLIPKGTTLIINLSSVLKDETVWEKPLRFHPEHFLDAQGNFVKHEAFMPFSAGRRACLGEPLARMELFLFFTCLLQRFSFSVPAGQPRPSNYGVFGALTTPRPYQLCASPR

Plasma = test: Fraction unbound in rat plasma at 10 uM by ultra-filtration method; assay type: ADME, cell-free
[12] = Metabolic stability in rat liver microsomes at […] after 30 mins by HPLC-PDA analysis; assay type: ADME, Microsome; details: read-out: Stability
[13] = Solubility of the compound in distilled water after 24 hrs by shake flask method; assay type: physicochemical
[14] = Distribution coefficient, log D of the compound at pH 7.4 by HPLC-PDA analysis; assay type: physicochemical; details: octanol/water
[15] = tested on: Plasmodium yoelii nigeriensis; test: Antimalarial activity against chloroquine, mefloquine and halofantrine-resistant Plasmodium yoelii nigeriensis infected in Swiss mouse assessed as protection against parasite-induced mortality at 12 mg/kg, po administered for 4 days measured on day 28; assay type: functional, organism-based; set-up: dose 12 mg/kg; method in brief: as §1
[16] = Effective permeability coefficient of the compound in Sprague-Dawley rat intestine at 10 uM by In-situ single pass intestinal perfusion technique; assay type: ADME, tissue-based; details: other: in situ single pass intestinal perfusion, read-out: Peff
[17] = tested on: Plasmodium yoelii nigeriensis; test: Antimalarial activity against chloroquine, mefloquine and halofantrine-resistant Plasmodium yoelii nigeriensis infected in Swiss mouse assessed as suppression of parasitemia at 12 mg/kg, po administered for 4 days measured on day 4; assay type: functional; details: 96 h; method in brief: as §2

## C=C(c1ccc(C)cc1)[C@H]1OOC2(CCCCC2)O[C@@H]1c1ccc(C)cc1 (relative stereo)
[1]
  Activity: inactive
[2]
  Activity: inactive
[3]
  Activity: inactive
[4]
  inhibition in vivo at 24 mg/kg: 49.6%
[5]
  inhibition in vivo at 48 mg/kg: 89.4%
[6]
  inhibition in vivo at 96 mg/kg: 16.6%

## C=C(c1ccccc1)[C@H]1OOC2(CCCC2)O[C@@H]1c1ccccc1 (relative stereo)
[1]
  Activity: inactive
[7]
  Activity: inactive
[6]
  inhibition in vivo at 96 mg/kg: 46.9%
[8]
  inhibition in vivo at 96 mg/kg: 23.8%

## C=C(c1ccc(Cl)cc1)[C@H]1OOC2(O[C@@H]1c1ccc(Cl)cc1)C1CC3CC(C1)CC2C3 (relative stereo)
[8]
  inhibition in vivo at 96 mg/kg: 77.2%

## C=C(c1ccccc1)[C@H]1OOC2(O[C@@H]1c1ccccc1)C1CC3CC(C1)CC2C3 (relative stereo)
[1]
  Activity: inactive
[7]
  Activity: inactive
[6]
  inhibition in vivo at 96 mg/kg: 44.8%
[8]
  inhibition in vivo at 96 mg/kg: 32.4%

## CCO[C@H]1O[C@@H]2O[C@@]3(C)CC[C@H]4[C@H](C)CC[C@@H]([C@H]1C)[C@@]24OO3 [ARTEMOTIL]
Cytochrome P450 2C11
  pIC50: < 4.00
[9]
  half-life: 47.4 min
[10]
  microsomal CLint: 36.6 µL/min/mg
Cytochrome P450 1A2
  pIC50: < 4.00
[11]
  pIC50: < 4.00
Cytochrome P450 2D4
  pIC50: < 4.00
Plasma
  Fu: 1%
[12]
  remaining at 0.5 h: 50%
[13]; buffer, 24 h
  solubility: Insoluble
[14]
  logD: 3.6
[2]
  Activity: 20%
[3]
  Activity: 100%
[4]
  inhibition in vivo at 24 mg/kg: 100%
[5]
  inhibition in vivo at 48 mg/kg: 100%

## C=C(c1ccc(Br)cc1)[C@H]1OOC2(CCCCC2)O[C@@H]1c1ccc(Br)cc1 (relative stereo)
[8]
  inhibition in vivo at 96 mg/kg: 100%

## C=C(c1ccc(C)cc1)[C@H]1OOC2(O[C@@H]1c1ccc(C)cc1)C1CC3CC(C1)CC2C3 (relative stereo)
[1]
  Activity: inactive
[7]
  Activity: inactive
[6]
  inhibition in vivo at 96 mg/kg: 5.76%
[8]
  inhibition in vivo at 96 mg/kg: 36.7%

## C=C(c1ccc(Cl)cc1)[C@H]1OOC2(CCCCC2)O[C@@H]1c1ccc(Cl)cc1 (relative stereo)
[1]
  Activity: inactive
[15]
  Activity: inactive
[9]
  half-life: 23 min
[10]
  microsomal CLint: 60.3 µL/min/mg
Plasma
  Fu: 0.8%
[16]
  Papp at 10 µM: 113 ×10⁻⁶ cm/s
[13]; distilled water
  solubility thermodynamic at 24 h: 13 µM (≈ 5.27 µg/mL)
[14]
  logD: 4.23
[2]
  Activity: 100%
[3]
  Activity: Active
[17]
  inhibition in vivo at 12 mg/kg: 100%
[4]
  inhibition in vivo at 24 mg/kg: 100%
[6]
  inhibition in vivo at 96 mg/kg: 3.45%
[8]
  inhibition in vivo at 96 mg/kg: 100%

## C=C(c1ccccc1)[C@H]1OOC2(CCCCC2)O[C@@H]1c1ccccc1 (relative stereo)
[1]
  Activity: inactive
[7]
  Activity: inactive
[6]
  inhibition in vivo at 96 mg/kg: 22.3%
[8]
  inhibition in vivo at 96 mg/kg: 34.5%

## C=C(c1ccc(Br)cc1)[C@H]1OOC2(CCCC2)O[C@@H]1c1ccc(Br)cc1 (relative stereo)
[2]
  Activity: inactive
[3]
  Activity: 20%
[4]
  inhibition in vivo at 24 mg/kg: 98.6%
[5]
  inhibition in vivo at 48 mg/kg: 100%

## C=C(c1ccc(F)cc1)[C@H]1OOC2(CCCC2)O[C@@H]1c1ccc(F)cc1 (relative stereo)
[7]
  Activity: inactive
[8]
  inhibition in vivo at 96 mg/kg: 22.5%

## C=C(c1ccc(F)cc1)[C@H]1OOC2(CCCCC2)O[C@@H]1c1ccc(F)cc1 (relative stereo)
[7]
  Activity: inactive
[8]
  inhibition in vivo at 96 mg/kg: 42.5%

## C=C(c1ccc(OC)cc1)[C@H]1OOC2(O[C@@H]1c1ccc(OC)cc1)C1CC3CC(C1)CC2C3 (relative stereo)
[7]
  Activity: inactive
[8]
  inhibition in vivo at 96 mg/kg: 24.6%

## C=C(c1ccc(C)cc1)[C@H]1OOC2(CCCC2)O[C@@H]1c1ccc(C)cc1 (relative stereo)
[7]
  Activity: inactive
[8]
  inhibition in vivo at 96 mg/kg: 100%

## C=C(c1ccc(Cl)cc1)[C@H]1OOC2(CCCC2)O[C@@H]1c1ccc(Cl)cc1 (relative stereo)
[7]
  Activity: inactive
[8]
  inhibition in vivo at 96 mg/kg: 63.6%

## C=C(c1ccc(Br)cc1)[C@H]1OOC2(O[C@@H]1c1ccc(Br)cc1)C1CC3CC(C1)CC2C3 (relative stereo)
[7]
  Activity: inactive
[8]
  inhibition in vivo at 96 mg/kg: 18.1%

## C=C(c1ccc(F)cc1)[C@H]1OOC2(O[C@@H]1c1ccc(F)cc1)C1CC3CC(C1)CC2C3 (relative stereo)
[7]
  Activity: inactive
[8]
  inhibition in vivo at 96 mg/kg: 16.7%
